# In ChEMBL document CHEMBL1155055, “Novel aminopeptidase N inhibitors derived from 1,3,4-thiadiazole scaffold” (Bioorg Med Chem, 2008):
# The source made the active and inactive calls. No cut-off for these calls is given here.
# Tests used:
# Aminopeptidase N = target: T1, Aminopeptidase N (Sus scrofa, UniProt P15145); assay: Inhibition of pig kidney microsomes aminopeptidase N
# T1 sequence (P15145 whole entry): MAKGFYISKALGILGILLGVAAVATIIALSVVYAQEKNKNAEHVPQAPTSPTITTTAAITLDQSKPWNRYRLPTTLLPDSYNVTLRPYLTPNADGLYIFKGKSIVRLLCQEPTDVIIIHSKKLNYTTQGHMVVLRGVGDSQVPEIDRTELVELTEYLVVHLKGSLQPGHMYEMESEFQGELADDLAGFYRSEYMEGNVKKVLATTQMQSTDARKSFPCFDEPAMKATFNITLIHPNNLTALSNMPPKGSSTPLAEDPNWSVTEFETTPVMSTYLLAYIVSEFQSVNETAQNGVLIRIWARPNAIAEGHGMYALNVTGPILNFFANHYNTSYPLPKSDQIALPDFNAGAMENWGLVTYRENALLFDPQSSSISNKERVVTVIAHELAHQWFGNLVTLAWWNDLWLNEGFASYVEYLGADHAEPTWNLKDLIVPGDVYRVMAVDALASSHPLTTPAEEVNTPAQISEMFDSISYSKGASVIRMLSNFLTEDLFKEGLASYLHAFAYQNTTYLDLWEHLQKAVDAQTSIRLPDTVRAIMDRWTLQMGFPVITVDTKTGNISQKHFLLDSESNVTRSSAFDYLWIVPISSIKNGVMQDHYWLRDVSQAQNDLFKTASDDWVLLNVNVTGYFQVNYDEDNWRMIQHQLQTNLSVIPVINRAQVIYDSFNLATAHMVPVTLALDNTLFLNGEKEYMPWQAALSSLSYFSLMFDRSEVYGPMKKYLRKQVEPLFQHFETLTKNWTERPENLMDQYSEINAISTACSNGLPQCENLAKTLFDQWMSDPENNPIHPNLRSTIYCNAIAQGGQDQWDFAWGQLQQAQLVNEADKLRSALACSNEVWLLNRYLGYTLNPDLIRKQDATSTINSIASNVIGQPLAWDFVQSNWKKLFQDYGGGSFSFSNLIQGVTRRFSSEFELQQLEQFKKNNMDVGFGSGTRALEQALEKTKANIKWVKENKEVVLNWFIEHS
# [1] = target: 72 kDa type IV collagenase (Homo sapiens, UniProt P08253); assay: Inhibition of MMP2
# How it was run: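 Gelatinase (MMP-2), substrate and inhibitor in 50 mmol/L sodium borate pH 8.5, 30 min at 37 °C; then 0.03% TNBS added, further 20 min incubation; absorbance read at 450 nm.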
IC50 (Aminopeptidase N),Activity [1],IC50 [1],Structure (SMILES)
115 µM,inactive,–,C[C@@H](NC(=O)/C=C/c1ccc(O)cc1)C(=O)Nc1nnc(-c2ccc(F)cc2)s1
135 µM,inactive,–,COc1ccc(/C=C/C(=O)N[C@H](C)C(=O)Nc2nnc(-c3ccc(Cl)cc3)s2)cc1
78.5 µM,inactive,–,COc1ccc(/C=C/C(=O)N[C@H](C)C(=O)Nc2nnc(-c3ccc(OC)cc3)s2)cc1
84.7 µM,inactive,–,C[C@@H](NC(=O)/C=C/c1ccccc1)C(=O)Nc1nnc(-c2ccc([N+](=O)[O-])cc2)s1
127 µM,inactive,–,Cc1ccc(-c2nnc(NC(=O)[C@@H](C)NC(=O)/C=C/c3ccc(O)cc3)s2)cc1
105 µM,inactive,–,C[C@@H](NC(=O)/C=C/c1ccc(O)cc1)C(=O)Nc1nnc(-c2ccc(Cl)cc2)s1
108 µM,inactive,–,COc1ccc(/C=C/C(=O)N[C@H](C)C(=O)Nc2nnc(-c3ccc(Br)cc3)s2)cc1
54.1 µM,inactive,–,C[C@@H](NC(=O)/C=C/c1ccc(O)cc1)C(=O)Nc1nnc(-c2ccc([N+](=O)[O-])cc2)s1
35.3 µM,inactive,–,C[C@@H](NC(=O)/C=C/c1ccc(O)cc1)C(=O)Nc1nnc(-c2ccc(Br)cc2)s1
206 µM,inactive,–,Cc1ccc(-c2nnc(NC(=O)[C@@H](C)NC(=O)/C=C/c3ccccc3)s2)cc1
153 µM,inactive,–,C[C@@H](NC(=O)/C=C/c1ccccc1)C(=O)Nc1nnc(-c2ccc(Cl)cc2)s1
68.8 µM,inactive,–,COc1ccc(-c2nnc(NC(=O)[C@@H](C)NC(=O)/C=C/c3ccc(O)cc3)s2)cc1
–,–,9.5 µM,CC(C)C[C@H](NC(=O)[C@@H](O)[C@H](N)Cc1ccccc1)C(=O)O [UBENIMEX]
31.4 µM,inactive,–,COc1ccc(-c2nnc(NC(=O)[C@@H](C)NC(=O)/C=C/c3ccccc3)s2)cc1
44.6 µM,–,297 µM,COc1ccc(/C=C/C(=O)N[C@H](C)C(=O)Nc2nnc(-c3ccc([N+](=O)[O-])cc3)s2)cc1
131 µM,inactive,–,COc1ccc(/C=C/C(=O)N[C@H](C)C(=O)Nc2nnc(-c3ccccc3)s2)cc1
90.7 µM,inactive,–,COc1ccc(/C=C/C(=O)N[C@H](C)C(=O)Nc2nnc(-c3ccc(F)cc3)s2)cc1
115 µM,inactive,–,C[C@@H](NC(=O)/C=C/c1ccccc1)C(=O)Nc1nnc(-c2ccc(Br)cc2)s1
216 µM,inactive,–,C[C@@H](NC(=O)/C=C/c1ccccc1)C(=O)Nc1nnc(-c2ccccc2)s1
124 µM,inactive,–,C[C@@H](NC(=O)/C=C/c1ccc(O)cc1)C(=O)Nc1nnc(-c2ccccc2)s1
141 µM,inactive,–,COc1ccc(/C=C/C(=O)N[C@H](C)C(=O)Nc2nnc(-c3ccc(C)cc3)s2)cc1
183 µM,inactive,–,C[C@@H](NC(=O)/C=C/c1ccccc1)C(=O)Nc1nnc(-c2ccc(F)cc2)s1
